# Assay outcomes from PubChem BioAssay.
# This is a sample that favours compounds with a hit; in the whole collection about 3.5% have one here.
# MrgX1 PAM = positive allosteric modulators of MrgX1, primary screen, HEK293 cells, Fluo-4 calcium flux; Mas-related G-protein coupled receptor member X1 (Homo sapiens), Q96LB2; FDSS; stronger effect = higher value; B-score at 10 µM; 310,000 compounds, 0.63% hits; AID 588675, 2011;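 active = plate-corrected calcium response at least 3 library SD above typical, normal starting fluorescence, not activating the receptor alone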;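 also: compound read alongside a low EC10 to EC30 dose of BAM8-22 agonist; peak minus trough fluorescence over baseline measured at the second addition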
# Target sequence (Q96LB2 whole entry, looked up): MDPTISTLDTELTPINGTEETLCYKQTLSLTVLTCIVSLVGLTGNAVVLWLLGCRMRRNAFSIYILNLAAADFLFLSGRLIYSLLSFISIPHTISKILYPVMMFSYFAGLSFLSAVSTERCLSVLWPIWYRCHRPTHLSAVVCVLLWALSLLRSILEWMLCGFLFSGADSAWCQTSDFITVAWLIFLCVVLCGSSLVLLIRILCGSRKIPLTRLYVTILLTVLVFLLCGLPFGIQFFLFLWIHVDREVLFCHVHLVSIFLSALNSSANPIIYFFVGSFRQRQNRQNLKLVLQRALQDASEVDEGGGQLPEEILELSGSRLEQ
# RGS4 pot = RGS4 potentiators or activators, primary screen, cell-based, HEK293 M3R inducible RGS4, calcium flux; carbachol calcium flux Fluo4; stronger effect = lower value; B-score at 10 µM; 310,000 compounds, 0.92% hits; AID 463111, 2010;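 active = B-score of the integrated calcium signal more than 4 SD below the library mean, with starting fluorescence not abnormally high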;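 also: negative B-score means reduced calcium response which marks RGS4 activation or potentiation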
#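 Material: Inducible-RGS4 HEK293 cells carrying M3 receptor; also added: carbachol at ECmax as muscarinic agonist stimulus; incubation: compound preincubation 20 min at room temperature before agonist; signal: Fluo4-AM (2 µM) calcium-flux fluorescence, kinetic read; measure: integrated calcium ratio converted to B score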
# MrgX1 ag = agonists of human MrgX1 receptor, primary screen, HEK293 cells, Fluo-4 calcium flux; 310,000 compounds, 0.44% hits; B-score at 10 µM; Fluo-4 calcium fluorescence, agonist mode; stronger effect = higher value;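 active = calcium response B-score plate-corrected fluorescence ratio at least 3 library SD, with starting fluorescence B-score inside 5 SD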
#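 Test system: HEK293 cells stably expressing human MrgX1 receptor; amount: 15,000 cells per well; doses: compound delivered in addition one of three; times: overnight plating before 1 h dye loading; detection: Fluo-4 NW calcium-flux fluorescence, kinetic read; read-out basis: B-scored fluorescence response ratio; controls: positive and negative controls per plate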
# RGS4 block = RGS4 inhibitors, primary screen, cell-based, HEK293 M3R inducible RGS4, calcium flux; B-score at 10 µM; 310,000 compounds, 0.45% hits; AID 463165, 2010; Fluo-4 calcium flux; stronger effect = higher value; triggered by carbachol at its EC20; Regulator of G-protein signaling 4 (Homo sapiens), P49798;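 active = B-score, a plate-corrected calcium signal, over three deviations above library mean, with baseline fluorescence within five deviations of library mean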;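 also: RGS4 expression induced by doxycycline in cells with stable M3 receptor; B-score is computed from the integrated fluorescence ratio over baseline after carbachol; higher B-score means a larger calcium signal and so more RGS4 inhibition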
# MrgX1 antag = antagonists of human MrgX1 receptor, primary screen, HEK293 cells, Fluo-4 calcium flux; Mas-related G-protein coupled receptor member X1 (Homo sapiens), Q96LB2; BAM8-22 antagonism; stronger effect = lower value; B-score at 10 µM; 310,000 compounds, 1.3% hits;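 active = calcium-response B-score plate-corrected more than 3 library SD below zero, starting fluorescence within 5 deviations, no agonist response on first addition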;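 also: peak minus trough fluorescence over baseline after final BAM8-22 challenge near maximal dose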
# Starred values were filed as active, the others as inactive; i = inactive; nt = not tested or not shown.
SMILES,MrgX1 PAM,RGS4 pot,MrgX1 ag,RGS4 block,MrgX1 antag
Cc1ccc([N+](=O)[O-])cc1S(=O)(=O)Nc1ccc(-c2ccc(N3CCCC3)nn2)cc1,16*,i,i,i,i
CCCOC(=O)C1=C(C)NC2=C(C(=O)CCC2)C1c1ccc(N(C)C)cc1 (configuration not stated),i,-7.2*,i,i,i
CS(=O)(=O)Nc1ccccc1C(=O)Nc1ccccc1Cl,i,i,i,i,i
CC1CCCN(Cc2ccc(OCc3ccccc3)cc2)C1 (configuration not stated),i,-7.6*,i,i,i
CSc1ccccc1NC(=O)COC(=O)CCc1ccccc1,i,i,i,i,i
CC(C)CC1Nc2ccc(C(=O)NCCCN3CCOCC3)cc2NC1=O (configuration not stated),i,i,i,i,i
Cc1cc(NC(=O)CSCC(=O)OC(C)C(=O)c2cc(C)c(C)cc2C)no1 (configuration not stated),i,i,i,i,i
Cc1nn(-c2ccccc2)c(C)c1NC(=O)COC(=O)c1ccc(Cl)c(N)c1,i,-7*,i,i,i
O=C(COC(=O)c1ccc(-c2ccc([N+](=O)[O-])cc2)o1)NC(=O)NC1CCCCC1,i,-7*,i,i,i
CC1CCN(c2cc(N)c(Cl)cc2[N+](=O)[O-])CC1,7.3*,i,i,i,i
CN(CCCC(=O)Nc1ccc(OC(F)F)cc1)S(=O)(=O)c1ccc(F)cc1,i,i,i,i,i
Cc1cc2c(NC3CCCCC3)ncnc2s1,i,i,i,i,i
O=[N+]([O-])c1cc([N+](=O)[O-])c(Oc2ccccc2F)cc1NN1CCCCC1,i,-7*,i,i,i
CCCOc1cccc(-c2cc(C(=O)N/N=C/c3ccccn3)c3ccccc3n2)c1,i,-9.1*,i,i,i
CC(C)COc1cccc(-c2cc(C(=O)N/N=C/c3ccncc3)c3ccccc3n2)c1,i,-7.4*,i,i,i
Cc1nnc2n(c1=O)C(CS(=O)(=O)c1ccccc1)CS2 (configuration not stated),i,i,i,i,i
CC(C)c1ccc(N(CC(=O)NCCSCc2ccco2)S(C)(=O)=O)cc1,7.1*,i,i,i,i
COc1ccc(/C=C/C(=O)NC(=S)Nc2ccccn2)cc1,7.1*,i,i,i,i
Brc1cccc(-c2nnc3n2CCCCC3)c1,i,i,i,i,i
ClCC1=Nc2cccc3cccc(c23)N1,i,i,i,8.7*,i
O=C(c1ccc(Cl)cc1)N1CCN(CCc2ccccn2)CC1,i,i,i,i,i
OCC[C@H]1C[C@@H](O)[C@H](O)[C@]2(CCc3ccccc3CO2)O1,i,nt,i,nt,i
O=C1Nc2ccccc2S/C1=C/Nc1cccc(Cl)c1,i,i,i,i,i
COc1cccc(C(=O)c2c(C)c(CCC#N)n3ccccc23)c1,i,i,i,i,i
O=C(OCc1cccc([N+](=O)[O-])c1)c1ccc2ccccc2n1,12*,i,i,i,i
CCOc1ccc(C(=O)NCC(=O)N2CCN(C/C=C/c3ccccc3)CC2)cc1OCC,i,-7.2*,i,i,i
CCN(CC)c1ccc(/C=N/N2CCOCC2)c(O)c1,i,i,i,i,i
Cn1nc(CC(=O)Nc2ncc(Br)s2)c2ccccc2c1=O,8.9*,i,i,i,i
CNC(=O)c1ccccc1Nc1ccc(SC(F)F)cc1,i,i,i,i,i
